# Sampled rows, rich in hits. Any-hit rate of the full collection: about 3.2%.
# S100A4 inh HTS: inhibitors of S100A4-myosin IIA peptide binding, primary screen, biochemical, fluorescence polarization, TAMRA-MyoIIA peptide | Protein S100-A4 (Homo sapiens), P26447 | inhibition, % at 10.7 µM | hit rate 0.14% among 360,000;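 active = mean inhibition of at least 70% across replicates, with every replicate also reaching that level; inconclusive = mean inhibition reaches 70% but some replicates fall short; inactive = mean inhibition below 70%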
# Target sequence (P26447 whole entry, looked up): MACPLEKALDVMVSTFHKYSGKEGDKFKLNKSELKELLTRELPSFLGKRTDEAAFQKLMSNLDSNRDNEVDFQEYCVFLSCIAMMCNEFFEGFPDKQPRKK
#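 Test system – S100A4 monomer (human) · Compound – single-point compound testing · Schedule – 5 min incubation before reading · Probe or stimulus – TAMRA-labelled myosin IIA heavy-chain peptide probe, 5 nM · Benchmarks – neutral control DMSO, positive control TFP · Medium – Calcium-containing HEPES buffer, pH 7.2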
# PfHsp90 set2: growth inhibition of PfHsp90-expressing yeast, primary screen, antimalarial PfHsp90 inhibitor project, S. cerevisiae, BacTiter-Glo luminescence, single point, set 2 | BacTiter-Glo ATP, 48 h; yeast lacking PDR1 and PDR3 efflux regulators | inhibition, % at 9.4 µM | hit rate 0.32% among 310,000;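 active = every replicate shows inhibition above about 80%, whatever the replicate mean, limit read from the data; inconclusive = mean inhibition reaches the set limit but some replicate falls short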
# DENV2 CPE rescue: inhibitors of DENV2 cytopathic effect, primary screen, cell-based, plate reader, single concentration. AID 651640, 2012. DENV2-infected cells, cytopathic effect rescue. CPE inhibition, % at 9.99 µM. hit rate 1.7% among 350,000; in the data active = CPE inhibition above about 20%, passing the limit was not always enough; inconclusive = no clear call, values can overlap the other calls; tested in BHK-21 cells
# Cneo AK release: Cryptococcus neoformans cell lysis inducers, primary screen, AK release luminescence, single concentration | C. neoformans lysis, adenylate kinase release luminescence, 4 h; normalised: neutral wells 0, clomiphene wells 100 | lysis activity, % at 15 µM | hit rate 0.2% among 360,000;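 active = mean lysis activity across replicates of at least 80%, whatever share of replicates individually reach that level; inactive = mean lysis activity below 80%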
#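 Material: C. neoformans cells; Schedule: 4 h static compound exposure, 37 °C, read 1 h post-reagent; Measured by: adenylate kinase release luminescence; Read-out: signal increase indicating cell lysis; Controls: Clomiphene as positive lysis control.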
# AF4-AF9 inh: inhibitors of AF4 peptide binding to AF9, primary screen, biochemical, AlphaScreen, biotin-AF4 peptide, FLAG-AF9, single point; inhibition, % at 10 µM; Protein AF-9 (Homo sapiens), P42568; hit rate 0.47% among 350,000;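 active = every replicate reaching a set inhibition limit, whatever the replicate mean, cut at about 25% in these data; inconclusive = mean inhibition reaches that limit but some replicates miss it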
# Ecoli rRNA inh: reduced GFP signal of wild-type E. coli, primary screen, bacterial rRNA inhibitor project, GFP/RFP fluorescence, OD600, single point; GFP signal change (wild-type ribosome), % (no concentration beside the values); hit rate 1.6% among 350,000; AID 720706, 2013; E. coli WT GFP vs humanized-ribosome RFP mutants, 24 h; stronger effect = lower value; DMSO median 0, no signal -100;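 active = significant combined selectivity score with lowered wild-type GFP, culture density cut under 30%, mutant RFP and density less affected; inactive = any of these conditions unmet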
# Numbers stand for hits; – = inactive; ? = inconclusive; · = no result given; ! = not confirmed by another sample.
SMILES,S100A4 inh HTS,PfHsp90 set2,DENV2 CPE rescue,Cneo AK release,AF4-AF9 inh,Ecoli rRNA inh
Cc1ccc(C(=O)NC(=S)N(C)C2CCCCC2)cc1Br,–,·,–,–,–,–
COC(=O)N1CCCCC1c1cc(C(=O)Nc2ccc(OC)cc2C)no1 (configuration not stated),–,·,50.6,–,–,–
C=CCNC(=S)N/N=C/c1ccc(C)cc1C,–,–,–,·,–,-17
CC1=C(C(=O)OC2CCCCC2)C(c2ccccc2)NC(=O)N1 (configuration not stated),–,–,?,–,–,–
Cc1ccccc1S(=O)(=O)N1C[C@@H](O)COC[C@H]2O[C@@H](CC(=O)O)CC[C@@H]21,–,·,–,–,–,–
CN(C(=O)COC(=O)CSc1ccc([N+](=O)[O-])cc1)c1ccccc1,–,·,36,–,–,–
C[C@@H]1CN([C@@H](C)CO)C(=O)c2cc(-c3cccnc3)cnc2O[C@H]1CN(C)C(=O)Nc1ccc(C(F)(F)F)cc1,–,·,–,–,–,–
CN1/C(=C\C=C2/C(=O)Oc3ccccc3C2=O)C(C)(C)c2ccccc21,178.1,·,–,·,–,–
CCOc1ccc(C(=O)NCC(=O)OCC(=O)N2CCCCC2)cc1,·,–,·,–,·,·
COc1ccc(CC(=O)N/N=C/c2cccs2)cc1OC,–,–,–,–,–,–
COC(=O)C1=C(C)Nc2nc(SCc3ccccc3)[nH]c(=O)c2C1c1cccs1 (configuration not stated),–,–,–,–,49,–
CCn1c(CNc2ccc(Cl)cc2)nnc1SCc1ccccc1,·,92.5,·,–,·,·
CNC[C@H]1OCCCC[C@H](C)Oc2ccc(NC(=O)Nc3c(C)noc3C)cc2C(=O)N([C@H](C)CO)C[C@@H]1C,–,·,–,–,–,–
CNNC(=S)Nc1cccc(C(F)(F)F)c1,–,·,–,–,–,·
Cc1ccccc1S(=O)(=O)N1[C@@H]2CNC[C@H]1C2c1ccc(/C=C/c2ccccc2)cc1 (some centres not stated),–,·,25.1!,·,–,–
CCCN1C[C@@H](C)[C@H](OC)CN(C)C(=O)c2ccc(NS(=O)(=O)c3ccccc3)cc2OC[C@@H]1C,–,·,37,–,–,–
Cc1ccc(C)c(N2CN(CCC3=CCCCC3)CNC2=S)c1,–,–,–,·,–,-28
O=C(C[C@@H]1CC[C@@H]2[C@H](COC[C@H](O)CN2S(=O)(=O)c2ccccc2)O1)N[C@@H]1CCN(Cc2ccccc2)C1,–,·,–,–,–,–
C[C@H](CO)N1C[C@H](C)[C@@H](CN(C)S(=O)(=O)c2ccc(F)cc2)Oc2ccc(NS(=O)(=O)c3cccs3)cc2CC1=O,–,·,–,–,–,–
O=C(C[C@@H]1CC[C@H]2[C@@H](COC[C@H](O)CN2S(=O)(=O)c2cccc(F)c2)O1)NCCCN1CCOCC1,–,·,–,–,–,–
CO[C@@H]1CN(C)C(=O)c2ccc(NS(=O)(=O)c3cccc(F)c3)cc2OC[C@@H](C)N(C(=O)Cc2cccnc2)C[C@H]1C,–,·,82,–,–,–
CNS(=O)(=O)c1cc(N(C)S(=O)(=O)c2ccc(C)cc2)c(C)cc1C,–,–,–,·,–,-44.6
C[C@H](CO)N1C[C@H](C)[C@@H](CN(C)Cc2cncnc2)Oc2ncc(C#CC(C)(C)O)cc2C1=O,–,·,–,–,–,–
Cc1ccc(-c2cnc3c(c2)C(=O)N([C@@H](C)CO)C[C@@H](C)[C@@H](CN(C)C(=O)c2ccccc2)O3)cc1,–,·,–,–,–,–
CO[C@@H]1CN(C)C(=O)c2cc(NC(C)=O)ccc2OC[C@H](C)N(Cc2cncnc2)C[C@H]1C,75.6,·,–,·,–,–
O=C(c1ccc2c(c1)OCO2)N1CC(=O)N2[C@@H](CO)[C@H](c3ccc(C#Cc4ccccc4)cc3)[C@@H]2C1,114,·,–,·,–,–

# High-throughput results deposited in PubChem BioAssay by Broad Institute.
